Activity calls are given as the source filed them. The calls are words filed in the database; no cut-off is given here.
Legend:
[1] = system: Mus musculus; test: Toxicity in mouse assessed as change in appearance at 12.5 to 50 mg/kg, po bid in 20% HP-beta-CD; format: organism-based; set-up: dose 12.5-50 mg/kg, route oral; conditions: in vivo
In short: (§1)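 Mice in the four-day oral treatment study were given compound bid by gavage in 20% HPβCD or 20% Kolliphor. They were watched for weight loss, mobility problems and changes in appearance throughout dosing.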

[2] = Tmax in mouse at 50 mg/kg, po in 20% HP-beta-CD; format: ADME, organism-based; set-up: dose 50 mg/kg, route oral; conditions: in vivo
In short: (§2)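 Female Swiss Webster mice, 8 weeks old, given one oral gavage dose of 50 mg/kg as a 10 mg/mL preparation in the named vehicle (20% HPβCD suspension or 20% Kolliphor). Plasma sampled at about 0.25, 0.5, 1, 2, 4, 6, 8, 12 and 24 h, n = 3 per time point. Protein precipitated with 5 volumes acetonitrile, filtered, then LC-MS/MS. Values are averages of three mice.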

[3] = Drug uptake in mouse skeletal muscle at 50 mg/kg, po in 20% Kolliphor measured at 8 hrs post dose; format: ADME, organism-based, Muscle tissue; set-up: dose 50 mg/kg, route oral; conditions: in vivo
In short: (§3)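 Female Swiss Webster mice, 8 weeks old, given a single 50 mg/kg oral gavage dose in 20% HPβCD or 20% Kolliphor. Tissues taken from three mice at 2 and 8 h post dose. Homogenized by probe sonication in PBS (1:4 w/v), protein precipitated with acetonitrile, and compound measured by LC-MS/MS in μM.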

[4] = Drug uptake in mouse fat at 50 mg/kg, po in 20% HP-beta-CD measured at 8 hrs post dose; format: ADME, organism-based, Adipose tissue; set-up: dose 50 mg/kg, route oral; conditions: in vivo; in short: as §3
[5] = system: Intestine; test: Drug uptake in mouse intestine at 50 mg/kg, po in 20% HP-beta-CD measured at 8 hrs post dose; format: ADME, organism-based; set-up: dose 50 mg/kg, route oral; conditions: in vivo; in short: as §3
[6] = system: Heart; test: Drug uptake in mouse heart at 50 mg/kg, po in 20% HP-beta-CD measured at 8 hrs post dose; format: ADME, organism-based; set-up: dose 50 mg/kg, route oral; conditions: in vivo; in short: as §3
[7] = Half life in mouse at 50 mg/kg, po in 20% Kolliphor; format: ADME, organism-based; set-up: dose 50 mg/kg, route oral; conditions: in vivo; in short: as §2
[8] = system: Trypanosoma cruzi; test: Antitrypanosomal activity against Trypanosoma cruzi Y luc infected in mouse assessed as inhibition of parasitemia at 25 mg/kg, po bid in 20% HP-beta-CD administered for 4 consecutive days starting on day 3 of infection measured on day 7 post infection relative to vehicle-treated control; format: functional, organism-based; set-up: dose 25 mg/kg
In short: (§4)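 Female Swiss Webster mice, 8 weeks old, infected ip with 10^5 T. cruzi Y luc trypomastigotes. Only mice with detectable luminescence on day 3 were treated. Compound given by oral gavage bid for four days, as a suspension in 20% HPβCD or a solution in 20% Kolliphor, five mice per group. Vehicle group and benznidazole 50 mg/kg served as controls. On day 7, mice were injected ip with 150 mg/kg d-luciferin and imaged after 5 min under isoflurane. Percent inhibition calculated against untreated mice; two-tailed paired t test.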

[9] = system: C2C12; test: Cytotoxicity against mouse C2C12 cells up to 10 uM; format: cell-based
In short: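 Mouse C2C12 myoblasts infected with T. cruzi CA-I/72, then exposed at 24 h postinfection to compound at 10 μM down to 5 pM in 5-fold steps for 72 h at 37 °C. Cells fixed in paraformaldehyde, stained with DAPI and scored by automated imaging. Triplicate wells; uninfected and infected untreated wells as controls.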

[10] = system: Trypanosoma cruzi; test: Antitrypanosomal activity against Trypanosoma cruzi Y luc infected in mouse assessed as inhibition of parasitemia at 50 mg/kg, po bid in 20% HP-beta-CD administered for 4 consecutive days starting on day 3 of infection measured on day 7 post infection relative to vehicle-treated control; format: functional, organism-based; set-up: dose 50 mg/kg; in short: as §4
[11] = Cmax in mouse at 50 mg/kg, po in 20% Kolliphor; format: ADME, organism-based; set-up: dose 50 mg/kg, route oral; conditions: in vivo; in short: as §2
[12] = system: Mus musculus; test: Toxicity in mouse assessed as mobility issues at 12.5 to 50 mg/kg, po bid in 20% HP-beta-CD; format: organism-based; set-up: dose 12.5-50 mg/kg, route oral; conditions: in vivo; in short: as §1
[13] = Clearance in mouse at 50 mg/kg, po in 20% Kolliphor; format: ADME, organism-based; set-up: dose 50 mg/kg, route oral; conditions: in vivo; in short: as §2
[14] = system: Heart; test: Drug uptake in mouse heart at 50 mg/kg, po in 20% Kolliphor measured at 8 hrs post dose; format: ADME, organism-based; set-up: dose 50 mg/kg, route oral; conditions: in vivo; in short: as §3
[15] = system: Mus musculus; test: Toxicity in mouse assessed as change in appearance at 12.5 to 50 mg/kg, po bid in 20% Kolliphor; format: organism-based; set-up: dose 12.5-50 mg/kg, route oral; conditions: in vivo; in short: as §1
[16] = Tmax in mouse at 50 mg/kg, po in 20% Kolliphor; format: ADME, organism-based; set-up: dose 50 mg/kg, route oral; conditions: in vivo; in short: as §2
[17] = system: Trypanosoma cruzi; test: Antitrypanosomal activity against Trypanosoma cruzi Y luc infected in mouse assessed as inhibition of parasitemia at 50 mg/kg, po bid in 20% Kolliphor administered for 4 consecutive days starting on day 3 of infection measured on day 7 post infection relative to vehicle-treated control; format: functional; in short: as §4
[18] = Clearance in mouse at 50 mg/kg, po in 20% HP-beta-CD; format: ADME, organism-based; set-up: dose 50 mg/kg, route oral; conditions: in vivo; in short: as §2
[19] = system: Liver; test: Drug uptake in mouse liver at 50 mg/kg, po in 20% HP-beta-CD measured at 8 hrs post dose; format: ADME, organism-based; set-up: dose 50 mg/kg, route oral; conditions: in vivo; in short: as §3
[20] = system: Mus musculus; test: Toxicity in mouse assessed as weight loss at 12.5 to 50 mg/kg, po bid in 20% HP-beta-CD; format: organism-based; set-up: dose 12.5-50 mg/kg, route oral; conditions: in vivo; in short: as §1
[21] = target: Sterol 14-alpha demethylase (Trypanosoma cruzi (strain CL Brener), UniProt Q7Z1V1); test: Binding affinity to Trypanosoma cruzi CYP51 by UV-vis titration method; conditions: read-out: Kd(app)
Sequence of Sterol 14-alpha demethylase (Q7Z1V1 whole entry): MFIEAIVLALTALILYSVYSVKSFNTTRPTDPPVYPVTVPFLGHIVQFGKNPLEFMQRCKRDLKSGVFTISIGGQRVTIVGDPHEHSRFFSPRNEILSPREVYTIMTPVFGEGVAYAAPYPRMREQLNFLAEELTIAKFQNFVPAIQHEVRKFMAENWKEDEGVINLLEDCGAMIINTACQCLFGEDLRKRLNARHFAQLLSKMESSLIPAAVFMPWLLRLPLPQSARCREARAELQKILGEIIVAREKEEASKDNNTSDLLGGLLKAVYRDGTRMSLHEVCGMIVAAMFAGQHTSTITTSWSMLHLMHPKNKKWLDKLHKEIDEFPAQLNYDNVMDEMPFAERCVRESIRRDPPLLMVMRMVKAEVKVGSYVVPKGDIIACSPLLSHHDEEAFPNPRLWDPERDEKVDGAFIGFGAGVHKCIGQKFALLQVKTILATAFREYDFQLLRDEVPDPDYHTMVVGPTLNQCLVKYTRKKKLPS

[22] = Drug uptake in mouse fat at 50 mg/kg, po in 20% Kolliphor measured at 8 hrs post dose; format: ADME, organism-based, Adipose tissue; set-up: dose 50 mg/kg, route oral; conditions: in vivo; in short: as §3
[23] = Cmax in mouse at 50 mg/kg, po in 20% HP-beta-CD; format: ADME, organism-based; set-up: dose 50 mg/kg, route oral; conditions: in vivo; in short: as §2
[24] = Drug uptake in mouse skeletal muscle at 50 mg/kg, po in 20% HP-beta-CD measured at 8 hrs post dose; format: ADME, organism-based, Muscle tissue; set-up: dose 50 mg/kg, route oral; conditions: in vivo; in short: as §3
[25] = AUClast in mouse at 50 mg/kg, po in 20% Kolliphor; format: ADME, organism-based; set-up: time 0 - last, dose 50 mg/kg, route oral; conditions: plasma; in short: as §2
[26] = system: Lung; test: Drug uptake in mouse lung at 50 mg/kg, po in 20% HP-beta-CD measured at 8 hrs post dose; format: ADME, organism-based; set-up: dose 50 mg/kg, route oral; conditions: in vivo; in short: as §3
[27] = system: Lung; test: Drug uptake in mouse lung at 50 mg/kg, po in 20% Kolliphor measured at 8 hrs post dose; format: ADME, organism-based; set-up: dose 50 mg/kg, route oral; conditions: in vivo; in short: as §3
[28] = Half life in mouse at 50 mg/kg, po in 20% HP-beta-CD; format: ADME, organism-based; set-up: dose 50 mg/kg, route oral; conditions: in vivo; in short: as §2
[29] = AUClast in mouse at 50 mg/kg, po in 20% HP-beta-CD; format: ADME, organism-based, Plasma; set-up: time 0 - last, dose 50 mg/kg, route oral; conditions: plasma; in short: as §2
[30] = system: Intestine; test: Drug uptake in mouse intestine at 50 mg/kg, po in 20% Kolliphor measured at 8 hrs post dose; format: ADME, organism-based; set-up: dose 50 mg/kg, route oral; conditions: in vivo; in short: as §3
[31] = system: Mus musculus; test: Toxicity in mouse assessed as weight loss at 12.5 to 50 mg/kg, po bid in 20% Kolliphor; format: organism-based; set-up: dose 12.5-50 mg/kg, route oral; conditions: in vivo; in short: as §1
[32] = system: Liver; test: Drug uptake in mouse liver at 50 mg/kg, po in 20% Kolliphor measured at 8 hrs post dose; format: ADME, organism-based; set-up: dose 50 mg/kg, route oral; conditions: in vivo; in short: as §3
[33] = system: Mus musculus; test: Toxicity in mouse assessed as mobility issues at 12.5 to 50 mg/kg, po bid in 20% Kolliphor; format: organism-based; set-up: dose 12.5-50 mg/kg, route oral; conditions: in vivo; in short: as §1

Tmax [2]: 4.67 h | Drug uptake [3]: Active | Drug uptake [4]: Active | Drug uptake [5]: Active | Drug uptake [6]: Active | half-life [7]: 4.39 h | Cmax [11]: 5.94 µM | CL/F [13]: 2.33 L/h/kg | Drug uptake [14]: Active | Tmax [16]: 2.33 h | CL/F [18]: 2.57 L/h/kg | Drug uptake [19]: Active | Kd [21]: ≤ 0.01 µM | Drug uptake [22]: Active | Cmax [23]: 3.27 µM | Drug uptake [24]: Active | AUC(0-t) [25]: 29.6 µM·h | Drug uptake [26]: Active | Drug uptake [27]: Active | half-life [28]: 6.88 h | AUC(0-t) [29]: 16.7 µM·h | Drug uptake [30]: Active | Drug uptake [32]: Active
Compound: O=C(N[C@H](Cc1c[nH]c2ccccc12)C(=O)Nc1ccncc1)c1ccc(N2CCN(c3ccc(F)cc3F)CC2)cc1F
Activity [1]: Non-toxic | inhibition [8]: Active | Activity [9]: Non-toxic | inhibition [10]: Active | Activity [12]: Non-toxic | Activity [15]: Non-toxic | inhibition in vivo at 50 mg/kg [17]: 98.4% | Activity [20]: Non-toxic | Activity [31]: Non-toxic | Activity [33]: Non-toxic

From ChEMBL document CHEMBL3352430, “4-Aminopyridyl-based CYP51 inhibitors as anti-Trypanosoma cruzi drug leads with improved pharmacokinetic profile and in vivo potency” (J Med Chem, 2014)
